# Peptide text beside a SMILES is read from it.
# Assays:
# Rattus norvegicus [1] = organism: Rattus norvegicus; assay: Concentration at which compound antagonizes increase in arterial pressure produced by angiotensin II; conditions: Artery
# Rattus norvegicus [2] = assay: Variation in mean arterial pressure produced by angiotensin II, 10 min after administration (dose: 60 ug/kg/min) in rats; 61/5; format: functional, Artery
# Summary of the method: (§1)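 Rats were anesthetized and ganglion-blocked. Antagonist was given by iv infusion in µg/kg per min. The pressor response to angiotensin II (30 ng/kg iv) was measured before infusion, during infusion, and 5, 10, 20, 40 and 60 min after it. Responses are given as % of the pre-infusion control, as mean ± SEM, with n = 4–6 rats.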
# Rattus norvegicus [3] = assay: Variation in mean arterial pressure produced by angiotensin II, 20 min after administration (dose: 60 ug/kg/min) in rats; 78/5; format: functional, Artery
# Summary of the method: as §1
# Rattus norvegicus [4] = assay: Variation in mean arterial pressure, produced by angiotensin II upon administration at 60 ug/kg/min in rats; 6/3; format: functional, Artery
# Summary of the method: as §1
# Rattus norvegicus [5] = assay: Variation in mean arterial pressure produced by angiotensin II, 5 min after administration (dose: 60 ug/kg/min) in rats; 50/5; format: functional, Artery
# Summary of the method: as §1
# Rattus norvegicus [6] = assay: Variation in mean arterial pressure produced by angiotensin II, 40 min after administration (dose: 60 ug/kg/min) in rats; 91/4; format: functional, Artery
# Summary of the method: as §1
# Oryctolagus cuniculus = organism: Oryctolagus cuniculus; assay: Tested for antagonist activity in rabbit aortic rings, pA2 values were determined from Schild plots.; format: functional; conditions: Aorta, read-out: pA2 (converted)
# Summary of the method: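 Isolated rabbit aortic rings were used and contraction was recorded. Agonist activity was tested up to 10⁻⁵ M. For antagonism, angiotensin II concentration-response curves were run with and without three antagonist concentrations. pD2 was taken from the curves and pA2 from Schild plots fitted by least squares.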
# Rattus norvegicus [7] = assay: Variation in mean arterial pressure produced by angiotensin II, 60 min after administration (dose: 60 ug/kg/min) in rats; 91/5; format: functional, Artery
# Summary of the method: as §1
# Canis familiaris = organism: Canis familiaris; assay: Antagonistic effect on aldosterone secretion by zona glomerulosa cells from canine adrenal glands; format: functional; conditions: Canis lupus familiaris; Adrenal gland
# Rattus norvegicus [8] = assay: Variation in mean arterial pressure produced by angiotensin II, 40 min after administration (dose 10 ug/kg/min) in rats; 96/4; format: functional, Artery
# Summary of the method: as §1
# Rattus norvegicus [9] = assay: Variation in mean arterial pressure produced by angiotensin II, 60 min after administration (dose 10 ug/kg/min) in rats; 94/6; format: functional, Artery
# Summary of the method: as §1
# Rattus norvegicus [10] = assay: Variation in mean arterial pressure, produced by angiotensin II upon administration at 10 ug/kg/min in rats; format: functional, Artery
# Summary of the method: as §1
# Rattus norvegicus [11] = assay: Variation in mean arterial pressure produced by angiotensin II, 10 min after administration (dose 10 ug/kg/min) in rats; 50/5; format: functional, Artery
# Summary of the method: as §1
# Rattus norvegicus [12] = assay: Variation in mean arterial pressure produced by angiotensin II, 20 min after administration (dose 10 ug/kg/min) in rats; 78/5; format: functional, Artery
# Summary of the method: as §1
# Rattus norvegicus [13] = assay: Variation in mean arterial pressure produced by angiotensin II, 5 min after administration (dose 10 ug/kg/min) in rats; 29/5; format: functional, Artery
# Summary of the method: as §1
# Rattus norvegicus [14] = assay: Variation in mean arterial pressure, produced by angiotensin II upon administration at 30 ug/kg/min in rats; format: functional, Artery
# Summary of the method: as §1
# Rattus norvegicus [15] = assay: Variation in mean arterial pressure produced by angiotensin II, 10 min after administration (dose 30 ug/kg/min) in rats; 63/3; format: functional, Artery
# Summary of the method: as §1
# Rattus norvegicus [16] = assay: Variation in mean arterial pressure produced by angiotensin II, 60 min after administration (dose 30 ug/kg/min) in rats; 97/3; format: functional, Artery
# Summary of the method: as §1
# Rattus norvegicus [17] = assay: Variation in mean arterial pressure produced by angiotensin II, 20 min after administration (dose 30 ug/kg/min) in rats; 87/4; format: functional, Artery
# Summary of the method: as §1
# Rattus norvegicus [18] = assay: Variation in mean arterial pressure produced by angiotensin II, 40 min after administration (dose 30 ug/kg/min) in rats; 96/4; format: functional, Artery
# Summary of the method: as §1
# Rattus norvegicus [19] = assay: Variation in mean arterial pressure produced by angiotensin II, 5 min after administration (dose 30 ug/kg/min) in rats; 35/1; format: functional, Artery
# Summary of the method: as §1
# [20] = Rate constant was determined for the compound; format: ADME
compound,measurement,setting,value
CC[C@H](C)[C@H](NC(=O)[C@H](Cc1ccc(O)cc1)NC(=O)[C@@H](NC(=O)[C@H](CCCN=C(N)N)NC(=O)CNC)C(C)C)C(=O)N[C@@H](Cc1c[nH]cn1)C(=O)N1CCC[C@H]1C(N)=O,Concentration (ug min-1 kg-1),Rattus norvegicus [1],60
same,Control,Rattus norvegicus [2],61%
same,Control,Rattus norvegicus [3],78%
same,Control,Rattus norvegicus [4],6%
same,Control,Rattus norvegicus [5],50%
same,Control,Rattus norvegicus [6],91%
same,Kb,Oryctolagus cuniculus,23.4 nM
same,Control,Rattus norvegicus [7],91%
CC(C)[C@H](NC(=O)[C@H](CCCN=C(N)N)NC(=O)[C@@H](N)CC(=O)O)C(=O)N[C@@H](Cc1ccc(O)cc1)C(=O)N[C@H](C(=O)N[C@@H](Cc1c[nH]cn1)C(=O)N1CCC[C@H]1C(=O)O)C(C)C (H-DRVYVHP-OH),Concentration,Canis familiaris,1 mM
CNCC(=O)N[C@@H](CCCNC(=N)N)C(=O)N[C@H](C(=O)N[C@@H](Cc1ccc(O)cc1)C(=O)N[C@H](C(=O)N[C@@H](Cc1cnc[nH]1)C(=O)N1CCC[C@H]1C(=O)N[C@@H](C)C(=O)O)C(C)C)C(C)C [SARALASIN],Control,Rattus norvegicus [8],96%
same,Control,Rattus norvegicus [9],94%
same,Control,Rattus norvegicus [10],0%
same,Control,Rattus norvegicus [11],50%
same,Control,Rattus norvegicus [12],78%
same,Control,Rattus norvegicus [13],29%
CC[C@H](C)[C@H](NC(=O)[C@H](Cc1ccc(OC)cc1)NC(=O)[C@@H](NC(=O)[C@H](CCCN=C(N)N)NC(=O)CNC)C(C)C)C(=O)N[C@@H](Cc1c[nH]cn1)C(=O)N1CCC[C@H]1C(=O)N[C@@H](Cc1ccccc1)C(=O)O,Control,Rattus norvegicus [14],0%
same,Control,Rattus norvegicus [15],63%
same,Control,Rattus norvegicus [16],97%
same,Control,Rattus norvegicus [17],87%
same,Control,Rattus norvegicus [18],96%
same,Control,Rattus norvegicus [19],35%
CC[C@H](C)[C@H](NC(=O)[C@H](Cc1ccc(O)cc1)NC(=O)[C@@H](NC(=O)[C@H](CCCNC(=N)N)NC(=O)[C@@H](N)CC(=O)O)C(C)C)C(=O)N[C@@H](Cc1cnc[nH]1)C(=O)N1CCC[C@H]1C(=O)N[C@@H](Cc1ccccc1)C(=O)O [ANGIOTENSIN II],pD2,[20],8.98

# From ChEMBL document CHEMBL1124614, “A carboxy-terminus truncated analogue of angiotensin II, [Sar1]angiotensin II-(1-7)-amide, provides an entry to a new class of angiotensin II antagonists” (J Med Chem, 1989)
